This is an account of results in ChEMBL document CHEMBL4229495 (Bioorg Med Chem, 2018).

The target of data set [1] is T1, Tyrosyl-DNA phosphodiesterase 1 (Homo sapiens, UniProt Q9NUW8). The experiment in a line: Inhibition of recombinant Tdp1 (unknown origin) using 5'-(5,6 FAM-aac gtc agg gtc ttc c-BHQ1)-3' as substrate measured every 55 secs for 8 mins by fluorimetric assay.
Data set [2] is described as follows: Cytotoxicity against human A549 cells after 72 hrs by MTT assay. The data set is classed as cell-based. The essentials:
(§1)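 Cells seeded at ~2000 per well and grown 24 h at 37 °C, 5% CO2 in IMDM with 10% FBS plus penicillin/streptomycin. Then exposed to the compound (1 to 100 µM) for 72 h. Viability read by MTT as A570 versus DMSO control. CC50 interpolated from the dose-response curve. Mean ± SD of triplicates.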
(In general: Formazan colour is commonly taken as a measure of viable cells.)

The nature of data set [3]: Cytotoxicity against HEK293 cells after 72 hrs by MTT assay. Conditions: human. The data set is classed as cell-based. The essentials: as §1
The test system of data set [4] is Tdp1. Put plainly: Selectivity index, ratio of CC50 for human A549 cells to IC50 for recombinant Tdp1 (unknown origin) using 5'-(5,6 FAM-aac gtc agg gtc ttc c-BHQ1)-3' as substrate. To be noted: A549 cells (CC50) and recombinant Tdp1 (IC50), probe 5'-(5,6 FAM-aac gtc agg gtc ttc c-BHQ1)-3'. The data set is classed as toxicity.
Data set [5] relates to Tdp1. The experiment in a line: Selectivity index, ratio of CC50 for HEK293 cells to IC50 for recombinant Tdp1 (unknown origin) using 5'-(5,6 FAM-aac gtc agg gtc ttc c-BHQ1)-3' as substrate. It counts as toxicity. To be noted: human, HEK293 cells (CC50) and recombinant Tdp1 (IC50), probe 5'-(5,6 FAM-aac gtc agg gtc ttc c-BHQ1)-3'.
For data set [6], the system named is A549. The experiment in a line: Potentiation of topotecan-induced cytotoxicity against human A549 cells assessed as topotecan CC50 at 1 uM after 72 hrs by MTT assay (reference value: 111 +/- 27 nM). It counts as functional. Conditions: A549, 72 h.
In data set [7] the target is T1, Tyrosyl-DNA phosphodiesterase 1. The experiment in a line: Inhibition of recombinant Tdp1 (unknown origin) using 5'-([32P]-aac gtc agg gtc ttc c-tyrosine)-3' as substrate measured after 5 mins by electrophoresis method.
For data set [8] the target is unchanged. The experiment in a line: Inhibition of recombinant Tdp1 (unknown origin) using 5'-([32P]-aac gtc agg gtc ttc c-BHQ1)-3' as substrate measured after 20 mins by electrophoresis method.
The subject of data set [9] is A549. The experiment in a line: Potentiation of topotecan-induced cytotoxicity against human A549 cells assessed as fold reduction in topotecan CC50 at 1 uM after 72 hrs by MTT assay relative to topotecan alone. The data set is classed as functional. The essentials:
(§2)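 A-549 or HEK-293 cells (~2000/well) preincubated 24 h at 37 °C in IMDM with 10% FBS, penicillin/streptomycin, 5% CO2. Then treated with varied topotecan concentrations with or without inhibitor at 1 µM for 72 h. Viability read by MTT (A570) against DMSO control. Topotecan CC50 interpolated from dose-response curves, mean ± SD of triplicates.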

In a further data set the test system is HEK293. The experiment in a line: Potentiation of topotecan-induced cytotoxicity against HEK293 cells assessed as fold reduction in topotecan CC50 at 1 uM after 72 hrs by MTT assay relative to topotecan alone. The data set is classed as cell-based. To be noted: human, hek293, 72 h. The essentials:
as §2

T1 sequence (Q9NUW8 whole entry): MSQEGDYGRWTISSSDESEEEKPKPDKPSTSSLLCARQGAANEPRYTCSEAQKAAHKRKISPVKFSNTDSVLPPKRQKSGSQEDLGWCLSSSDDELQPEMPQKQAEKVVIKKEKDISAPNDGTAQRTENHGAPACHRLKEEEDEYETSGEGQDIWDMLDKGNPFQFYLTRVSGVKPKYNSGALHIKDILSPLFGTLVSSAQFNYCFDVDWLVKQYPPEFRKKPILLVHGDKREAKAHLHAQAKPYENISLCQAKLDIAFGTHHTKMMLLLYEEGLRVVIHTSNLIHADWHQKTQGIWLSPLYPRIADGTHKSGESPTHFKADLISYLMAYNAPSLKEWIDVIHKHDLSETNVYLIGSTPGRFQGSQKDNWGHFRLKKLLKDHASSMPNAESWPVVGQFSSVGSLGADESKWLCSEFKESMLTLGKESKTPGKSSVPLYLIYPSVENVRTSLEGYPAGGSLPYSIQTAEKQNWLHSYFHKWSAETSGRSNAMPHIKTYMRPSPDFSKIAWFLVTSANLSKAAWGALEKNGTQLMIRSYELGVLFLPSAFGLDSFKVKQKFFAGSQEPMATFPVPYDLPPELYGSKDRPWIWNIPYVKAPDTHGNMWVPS

For orientation: IC50 means the midpoint of a concentration-inhibition curve. Regarding `COc1ccccc1/C=C1\Oc2c(C)c(O)c3c(c2C1=O)OC1=CC(O)=C(C(C)=O)C(=O)[C@@]13C`, in [1], the IC50 was 0.39 µM.

For orientation: CC50 means the concentration giving 50% cytotoxicity. For `CC(=O)C1=C(O)C=C2Oc3c4c(c(C)c(O)c3[C@@]2(C)C1=O)O/C(=C\c1ccc(Br)cc1)C4=O`, the 50% cytotoxic concentration (CC50) at 72 h in [2] is 10 µM; in [3], 14.6 µM. For the same molecule, the selectivity ratio in the data set with Tdp1 [4] was 66.7; in the data set with Tdp1 [5], 97.3. Besides, the CC50 with A549 [6] was 0.162 µM.

In the case of `CC(=O)C1=C(O)C=C2Oc3c4c(c(C)c(O)c3[C@@]2(C)C1=O)O/C(=C\c1ccncc1)C4=O`, the IC50 in data set [1] is 0.81 µM.

On to `CC(=O)C1=C(O)C=C2Oc3c4c(c(C)c(O)c3[C@@]2(C)C1=O)O/C(=C\c1cccnc1)C4=O`, for which, in [1], the IC50 was 0.45 µM.

As for `CC(=O)C1=C(O)C=C2Oc3c4c(c(C)c(O)c3[C@@]2(C)C1=O)O/C(=C\c1sccc1C)C4=O`, in data set [1], the IC50 turned out to be 0.63 µM.

As for `CC(=O)C1=C(O)C=C2Oc3c4c(c(C)c(O)c3[C@@]2(C)C1=O)O/C(=C\c1ccccc1)C4=O`, in data set [1], the IC50 was 0.72 µM.

Regarding `CC(=O)C1=C(O)C=C2Oc3c4c(c(C)c(O)c3[C@@]2(C)C1=O)O/C(=C\c1ccc(C)s1)C4=O`, the IC50 in data set [1] was 0.84 µM.

`CC(=O)C1=C(O)C=C2Oc3c4c(c(C)c(O)c3[C@@]2(C)C1=O)O/C(=C\c1ccccn1)C4=O`: the IC50 in data set [1] worked out at 0.86 µM.

As for `CC(=O)C1=C(O)C=C2Oc3c4c(c(C)c(O)c3[C@@]2(C)C1=O)O/C(=C\c1ccc(Cl)cc1)C4=O`, in data set [1], the half-inhibitory concentration (IC50) was determined as 1.22 µM.

Consider `CC(=O)C1=C(O)C=C2Oc3c4c(c(C)c(O)c3[C@@]2(C)C1=O)O/C(=C\c1ccc(O)cc1)C4=O`, for which, in data set [1], the IC50 amounted to 1.59 µM.

Regarding `CC(=O)C1=C(O)C=C2Oc3c4c(c(C)c(O)c3[C@@]2(C)C1=O)O/C(=C\c1cc(Br)cc(Br)c1)C4=O`, the values for the half-inhibitory concentration (IC50) in data set [1], in [7] and in data set [8] were 0.53 µM, 4 µM and 0.64 µM, respectively.

With `CC(=O)C1=C(O)C=C2Oc3c4c(c(C)c(O)c3[C@@]2(C)C1=O)O/C(=C\c1cc(Br)cs1)C4=O`, in data set [1], the IC50 was found to be 0.6 µM.

In the case of `CC(=O)C1=C(O)C=C2Oc3c4c(c(C)c(O)c3[C@@]2(C)C1=O)O/C(=C\c1ccc(Br)s1)C4=O`, the 50% cytotoxic concentration (CC50) at 72 h in [2] was 8.7 µM; in [3] it was 15.7 µM. The IC50 in data set [1] stood at 0.063 µM. Also, the selectivity ratio in the data set on Tdp1 [4] was 138; in the data set with Tdp1 [5], 249. For the same molecule, the 50% cytotoxic concentration (CC50) with A549 [6] was 0.047 µM. Besides, the “fold change (FC)” value in the data set with A549 [9] was 2; in the data set with HEK293, 2 to 4.

As for `CC(=O)C1=C(O)C=C2Oc3c4c(c(C)c(O)c3[C@@]2(C)C1=O)O/C(=C\c1ccc(F)cc1)C4=O`, in [1], the 50% inhibitory concentration (IC50) was 0.98 µM.

In the case of `CC(=O)C1=C(O)C=C2Oc3c4c(c(C)c(O)c3[C@@]2(C)C1=O)O/C(=C\c1ccc[nH]1)C4=O`, the concentration for half-maximal inhibition (IC50) in data set [1] was found to be 3.65 µM.

For the molecule `CC(=O)C1=C(O)C=C2Oc3c4c(c(C)c(O)c3[C@]2(C)C1=O)O/C(=C\c1ccc(Br)s1)C4=O`, the IC50 in data set [1] stood at 0.081 µM.

For `COc1ccc(/C=C2\Oc3c(C)c(O)c4c(c3C2=O)OC2=CC(O)=C(C(C)=O)C(=O)[C@@]24C)cc1`, the CC50 at 72 h in data set [2] was 8.3 µM; in data set [3], 15.8 µM. Also, in [1], the IC50 came out at 0.34 µM. Also, the selectivity ratio in the data set with Tdp1 [4] was 24.4; in the data set with Tdp1 [5] it was 46.5. Also, the CC50 with A549 [6] amounted to 0.09 µM.

With `CC(=O)C1=C(O)C=C2Oc3c4c(c(C)c(O)c3[C@@]2(C)C1=O)O/C(=C\c1ccco1)C4=O`, the IC50 in data set [1] amounted to 5.5 µM.

In the case of `COc1ccc(/C=C2\Oc3c(C)c(O)c4c(c3C2=O)OC2=CC(O)=C(C(C)=O)C(=O)[C@@]24C)cc1OC`, the IC50 in data set [1] was 1.02 µM.

As to `CC(=O)C1=C(O)C=C2Oc3c4c(c(C)c(O)c3[C@@]2(C)C1=O)O/C(=C\c1ccc(C)o1)C4=O`, the cytotoxic concentration (CC50) at 72 h in data set [2] and in data set [3] was above 50 µM throughout. The half-maximal inhibitory concentration (IC50) in [1] is 0.16 µM. Also, the selectivity ratio with Tdp1 [4] and in the data set on Tdp1 [5] was above 300 throughout. Moreover, the cytotoxic concentration (CC50) in the data set on A549 [6] was determined as 0.04 µM. Also, the “fold change (FC)” value in the data set on A549 [9] is 2.

Take `CC(=O)C1=C(O)C=C2Oc3c4c(c(C)c(O)c3[C@@]2(C)C1=O)O/C(=C\C1CCCCC1)C4=O`: the IC50 in [1] was above 15 µM.

For the molecule `CC(=O)C1=C(O)C=C2Oc3c4c(c(C)c(O)c3[C@@]2(C)C1=O)O/C(=C\c1cc(C(C)(C)C)cc(C(C)(C)C)c1O)C4=O`, the cytotoxic concentration (CC50) at 72 h in [2] stood at 6.8 µM; in data set [3], 14.5 µM. Also, in [1], the half-inhibitory concentration (IC50) was found to be 0.025 µM. Also, in the data set with Tdp1 [4], the selectivity ratio was determined as 272. Besides, the half-maximal cytotoxic concentration (CC50) with A549 [6] is 0.558 µM.

On to `CC(=O)C1=C(O)C=C2Oc3c4c(c(C)c(O)c3[C@@]2(C)C1=O)O/C(=C\c1ccsc1)C4=O`, for which, in data set [1], the IC50 turned out to be 3.3 µM.

As for `CC(=O)C1=C(O)C=C2Oc3c4c(c(C)c(O)c3[C@@]2(C)C1=O)O/C(=C\c1cccs1)C4=O`, in data set [1], the 50% inhibitory concentration (IC50) turned out to be 0.9 µM.

Regarding `CC(=O)C1=C(O)C=C2Oc3c4c(c(C)c(O)c3[C@@]2(C)C1=O)O/C(=C\c1ccoc1)C4=O`, the IC50 in [1] was 6.73 µM.

With `CC(=O)C1=C(O)C=C2Oc3c4c(c(C)c(O)c3[C@@]2(C)C1=O)O/C(=C\c1cccc(Br)c1)C4=O`, the half-maximal cytotoxic concentration (CC50) at 72 h was 11.4 µM in data set [2] and 14.5 µM in data set [3]. In addition, the IC50 in data set [1] is 0.232 µM. Further, the selectivity ratio worked out at 49.1 in the data set on Tdp1 [4] and 62.5 with Tdp1 [5]. Further, in the data set with A549 [6], the CC50 is 0.132 µM.

On to `CC(=O)C1=C(O)C=C2Oc3c4c(c(C)c(O)c3[C@]2(C)C1=O)O/C(=C\c1cc(C(C)(C)C)cc(C(C)(C)C)c1O)C4=O`, for which, in data set [1], the IC50 turned out to be 0.064 µM.

In the case of `CC(=O)C1=C(O)C=C2Oc3c4c(c(C)c(O)c3[C@@]2(C)C1=O)O/C(=C\c1ccccc1Br)C4=O`, the CC50 at 72 h worked out at 4.56 µM in data set [2] and 15.9 µM in data set [3]. For the same molecule, in data set [1], the IC50 was determined as 0.23 µM. For the same molecule, the selectivity ratio with Tdp1 [4] was determined as 19.8; with Tdp1 [5] it was 69.1. Further, the CC50 with A549 [6] is 0.048 µM. Besides, in the data set on A549 [9], the “fold change (FC)” value is 2.

In the case of `COc1ccc(/C=C2\Oc3c(C)c(O)c4c(c3C2=O)OC2=CC(O)=C(C(C)=O)C(=O)[C@@]24C)c(OC)c1OC`, the cytotoxic concentration (CC50) at 72 h in data set [2] is 4.6 µM; in data set [3], 20 µM. For the same molecule, the half-inhibitory concentration (IC50) in data set [1] was 0.34 µM. Further, the selectivity ratio in the data set with Tdp1 [4] is 13.5; with Tdp1 [5], 58.8. Also, the 50% cytotoxic concentration (CC50) in the data set with A549 [6] was 0.048 µM. The “fold change (FC)” value in the data set with A549 [9] was found to be 2.
